# Laboratory results from ChEMBL document CHEMBL1671775, “Synthesis, anticancer activity, and iron affinity of the Actinoplanes metabolite 7,8-dihydroxy-1-methylnaphtho[2,3-c]furan-4,9-dione” (Bioorg Med Chem, 2011).
# Legend:
# Type in all cases: functional, cell-based
# HT-29 = assay: Cytotoxicity against human HT-29 cells after 72 hrs by MTT assay; conditions: HT-29, 72 h
# [1] = Cytotoxicity against human MCF7/Topo cells after 72 hrs by MTT assay
# Summary of the method: (§1)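 Cells were seeded at 5 × 10^4/mL and cultured 24 h, then exposed to compound for 72 h. KB-V1/Vbl cells were grown in DMEM with 10% FCS and MCF-7/Top cells in EMEM with 5% FCS, pyruvate and NaHCO3. MTT was added to a final 0.1% for 2 h. Medium was discarded, and formazan was dissolved in DMSO/SDS/acetic acid. A570 was read against A630 background. IC50 was taken from concentration–response curves versus untreated controls; four independent experiments.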
# HL-60 = assay: Cytotoxicity against human HL60 cells after 72 hrs by MTT assay; conditions: HL-60, 72 h
# Summary of the method: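 HL-60 cells were grown in RPMI 1640 with 10% FCS at 37 °C and 5% CO2, seeded at 5 × 10^5/mL and cultured 24 h. Cells were then exposed to compound for 72 h. MTT was added to a final 0.05% for 2 h, and formazan was dissolved in DMSO with 10% SDS and 0.6% acetic acid. A570 was read against A630 background. IC50 was taken from concentration–response curves relative to untreated controls; quadruplicate, four independent experiments.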
# [2] = Cytotoxicity against human 518A2 cells after 72 hrs by MTT assay; conditions: 518A2, 72 h
# Summary of the method: (§2)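 518A2 cells and foreskin fibroblasts were grown in DMEM with 10% FCS, seeded at 5 × 10^4/mL and cultured 24 h. Cells were then exposed to compound for 72 h. MTT was added to a final 0.05% for 2 h. Medium was discarded, and formazan was dissolved in DMSO/10% SDS/0.6% acetic acid. A570 was read against A630 background. IC50 was taken from concentration–response curves versus untreated controls; four independent experiments.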
# HFF = assay: Cytotoxicity against human HFF after 72 hrs by MTT assay; summary of the method: as §2
# [3] = Cytotoxicity against human KB-V1/Vbl cells after 72 hrs by MTT assay; summary of the method: as §1
SMILES,IC50 (HT-29),IC50 [1],IC50 (HL-60),IC50 [2],IC50 (HFF),IC50 [3]
COc1ccc2c(c1O)C(=O)c1c(coc1C)C2=O,31 µM,16 µM,18 µM,> 100 µM,31 µM,51 µM
Cc1occ2c1C(=O)c1c(ccc(O)c1O)C2=O,70 µM,> 100 µM,89 µM,84 µM,69 µM,86 µM
CC1=CC(=O)C(C(C)C)=CC1=O [THYMOQUINONE],47 µM,27 µM,28 µM,28 µM,33 µM,32 µM
